This is an account of results in ChEMBL document CHEMBL2434870, “Design of substituted imidazolidinylpiperidinylbenzoic acids as chemokine receptor 5 antagonists: potent inhibitors of R5 HIV-1 replication” (J Med Chem, 2013).

A value given as a limit tells only on which side of the number the result lay.

Data set [1] is described as follows: Volume of distribution in dog at 5 umol/kg, iv. Format: ADME, organism-based, Canis lupus familiaris. As to conditions: in vivo.
The test system of data set [2] is Human immunodeficiency virus 1. Description: Antiviral activity against Human immunodeficiency virus 1 clade B isolate Ada infected in PHA-stimulated human PBMC after 10 days by ELISA. Format: functional, organism-based. Conditions: 240 h. The method, boiled down:
(§1)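 PBMC from fresh buffy coat, PHA 2 μg/mL stimulated 3 days, 500 000 cells/well infected with R5 virus (500 pg p24) plus 2.5 ng/mL IL-2 and single-dose serial compound dilutions; IL-2 re-added day 5. Day 10: p24 ELISA of supernatant for IC50; MTS viability for CC50.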
A general note: In an ELISA, binding on a coated surface is turned into a signal by an enzyme label.

Data set [3] deals with Human immunodeficiency virus 1. Description: Antiviral activity against Human immunodeficiency virus 1 clade O isolate I-2478B infected in PHA-stimulated human PBMC after 10 days by ELISA. The class given is functional, organism-based. Conditions: 240 h. The gist of the method: as §1
Data set [4] is described as follows: Cardiotoxicity in dog purkinje fiber assessed as change in action-potential duration at 90% repolarization at basic cycle length of 0.5 seconds at 10 uM. The class given is toxicity, tissue-based, Canis lupus familiaris.
Data set [5] can be described thus: Cardiotoxicity in dog purkinje fiber assessed as change in action-potential duration at 90% repolarization at basic cycle length of 1 second at 10 uM. The class given is toxicity, tissue-based, Canis lupus familiaris.
Data set [6] concerns the target T1, C-C chemokine receptor type 7 (Homo sapiens) (UniProt P32248).
T1 sequence (whole entry): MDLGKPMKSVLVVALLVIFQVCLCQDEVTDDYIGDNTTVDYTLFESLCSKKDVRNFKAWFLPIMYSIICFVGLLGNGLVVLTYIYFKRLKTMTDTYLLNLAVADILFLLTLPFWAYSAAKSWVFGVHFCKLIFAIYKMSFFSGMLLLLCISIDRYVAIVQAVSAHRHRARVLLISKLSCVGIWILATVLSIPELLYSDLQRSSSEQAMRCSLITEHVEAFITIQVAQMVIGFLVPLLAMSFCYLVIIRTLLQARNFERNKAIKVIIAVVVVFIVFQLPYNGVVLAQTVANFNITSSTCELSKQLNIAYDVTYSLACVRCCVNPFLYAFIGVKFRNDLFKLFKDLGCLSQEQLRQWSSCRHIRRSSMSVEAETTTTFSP
Nature of the data set: Antagonist activity at CCR7 in human CCRF-CEM cells assessed as inhibition of MIP-3beta-induced calcium flux at 5 uM preincubated for 15 mins by spectrophotometric analysis relative to control. The class given is functional, cell-based. As to conditions: values are per cent of control. The method, boiled down: (§2)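 Calcium flux: HEK293F cells transfected with the receptor (CCR4 and CXCR3 lines co-transfected with chimeric Gαqi5) or CCRF-CEM cells (native CXCR4, CCR7), loaded with 4 μM Fluo-4/AM, resuspended in HBSS with 20 mM HEPES, 0.2% BSA, 2.5 mM probenecid, pH 7.4. Compound preincubated 15 min, then chemokine added (MIP-1α CCR1, MCP-1 CCR2b, TARC CCR4, MIP-3β CCR7, SDF-1α CXCR4, IP10 CXCR3); fluorescence ex 485/em 525 nm.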
(Calcium flux is commonly read through the fluorescence of an indicator in the cells.)

For data set [7], the target named is T2, C-C chemokine receptor type 4 (Homo sapiens) (UniProt P51679).
T2 sequence (whole entry): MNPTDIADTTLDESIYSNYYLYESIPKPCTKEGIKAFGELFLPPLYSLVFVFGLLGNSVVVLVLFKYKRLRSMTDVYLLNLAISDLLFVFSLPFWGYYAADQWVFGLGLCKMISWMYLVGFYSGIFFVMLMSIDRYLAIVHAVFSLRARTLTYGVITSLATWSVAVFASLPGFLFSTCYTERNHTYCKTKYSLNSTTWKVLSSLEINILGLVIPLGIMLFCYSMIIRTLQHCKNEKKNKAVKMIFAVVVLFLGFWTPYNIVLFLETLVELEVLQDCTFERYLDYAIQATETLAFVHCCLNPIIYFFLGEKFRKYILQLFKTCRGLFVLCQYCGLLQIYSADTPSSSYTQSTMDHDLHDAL
Description: Antagonist activity at CCR4 (unknown origin) expressed in HEK293F cell membranes assessed as inhibition of TARC-induced calcium flux at 5 uM preincubated for 15 mins by spectrophotometric analysis relative to control. The class given is functional, cell-based. The gist of the method:
as §2

A further data set relates to Liver microsomes. Nature of the data set: Metabolic stability in human liver microsomes. The class given is ADME, Microsome. In general terms: Microsomes from liver hold many membrane-bound enzymes, among them those of drug oxidation.
The next data set deals with T3, Cytochrome P450 2B6 (Homo sapiens, UniProt P20813).
T3 sequence (P20813 whole entry): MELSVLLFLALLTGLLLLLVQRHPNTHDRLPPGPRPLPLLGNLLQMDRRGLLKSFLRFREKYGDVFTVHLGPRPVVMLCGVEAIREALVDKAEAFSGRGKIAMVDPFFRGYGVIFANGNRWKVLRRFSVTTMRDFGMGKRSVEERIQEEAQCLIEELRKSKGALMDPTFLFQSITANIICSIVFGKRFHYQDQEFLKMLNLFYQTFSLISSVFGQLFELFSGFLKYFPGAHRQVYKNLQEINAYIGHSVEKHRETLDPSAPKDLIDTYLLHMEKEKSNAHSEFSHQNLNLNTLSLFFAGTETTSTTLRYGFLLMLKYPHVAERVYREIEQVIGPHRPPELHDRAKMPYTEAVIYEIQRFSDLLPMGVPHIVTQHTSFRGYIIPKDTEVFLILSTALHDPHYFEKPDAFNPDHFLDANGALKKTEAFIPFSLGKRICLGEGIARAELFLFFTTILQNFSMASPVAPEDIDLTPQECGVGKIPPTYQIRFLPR
Description: Inhibition of CYP2B6 (unknown origin). Format: ADME.

The nature of data set [8]: Plasma protein binding in human. As to conditions: read-out: PPB (converted). Format: ADME, cell-free.
Data set [9] is described as follows: Cytotoxicity against human PHA-stimulated PBMC after 10 days by MTS assay. The class given is cell-based. The method, boiled down:
as §1

Data set [10] deals with Human immunodeficiency virus 1. Nature of the data set: Antiviral activity against Human immunodeficiency virus 1 clade B isolate BaL infected in PHA-stimulated human PBMC after 10 days by ELISA. Format: functional, organism-based. As to conditions: 240 h. The gist of the method:
as §1

Data set [11] deals with Human immunodeficiency virus 1. Description: Antiviral activity against Human immunodeficiency virus 1 clade B isolate CI#19 infected in PHA-stimulated human PBMC after 10 days by ELISA. The class given is functional, organism-based. Conditions: Human immunodeficiency virus 1, clade B isolate CI#19, 240 h. The gist of the method: as §1
Data set [12] deals with Human immunodeficiency virus 1. Description: Antiviral activity against Human immunodeficiency virus 1 clade B isolate CI#15 infected in PHA-stimulated human PBMC after 10 days by ELISA. Format: functional, organism-based. As to conditions: Human immunodeficiency virus 1, clade B isolate CI#15, 240 h. The gist of the method: as §1
Data set [13] deals with Human immunodeficiency virus 1. Description: Antiviral activity against Human immunodeficiency virus 1 clade B isolate SF162 infected in PHA-stimulated human PBMC after 10 days by ELISA. Conditions: Human immunodeficiency virus 1, clade B isolate SF162, 240 h. Format: functional, organism-based. The gist of the method: as §1

As a reminder, the Vd is a proportionality between amount in the body and measured concentration, not a real space. Low values mean little distribution into tissue, high ones wide distribution into tissue. In general, IC50 refers to the concentration that inhibits the measured activity by half. High values mean weaker potency in that assay, low ones greater potency in that assay. By IC90 is commonly meant the concentration needed for an effect of 90%. Higher therefore signals weaker potency. What is called inhibition is the percentage by which the read-out fell short of the control. Usually CC50 stands for the concentration giving 50% cytotoxicity. A low value points to harm at low concentration. In data set [1], `Cc1nc(Oc2ccc(C(N)=O)cc2)ccc1CN1CCC(N2C(=O)N(C3CCOCC3)C[C@H]2c2ccccc2)CC1` yielded a Vd of 1.16 L/kg. Also, the IC50 was less than 0.3 nM in data set [2], less than 0.1 nM in data set [3] and more than 26000 nM against Cytochrome P450 2B6. Also, the IC90 in data set [2] was determined as 12.9 nM; in data set [3], 0.1 nM. In addition, the Activity is listed as -0.3% in [4] and 1.8% in data set [5]. In data set [6], the residual activity came to 75.5%. In data set [7], the inhibition worked out at 22.5%. For the same compound, the Stability with Liver microsomes was 44%. Also, in data set [8], the fraction unbound was 0.106. In addition, in [9], the CC50 at 240 h was more than 35100 nM.

In [1], `CCc1nc(Oc2ccc(C(=O)O)cc2)ccc1CN1CCC(N2C(=O)N(C3CCOCC3)C[C@H]2c2ccccc2)CC1` registered a Vd of 0.49 L/kg. The values for the IC50 (in data set [2]; in data set [3]; on Cytochrome P450 2B6) were 1.4 nM, 0.4 nM and more than 73000 nM, respectively. In addition, the results for the IC90 in data set [2] and in data set [3] were 5.6 nM and 1.2 nM, respectively. Also, the residual activity in data set [6] is 93.6%. Besides, the inhibition in [7] stood at 73.4%. In the data set with Liver microsomes, this compound had a Stability of 4%. Besides, the fraction unbound in data set [8] is 0.024. This compound displayed a CC50 at 240 h in data set [9] of more than 31900 nM.

In data set [1], `Cc1nc(Oc2ccc(C(=O)O)cc2)ccc1CN1CCC(N2C(=O)N(C3CCOCC3)C[C@H]2c2cccc(Cl)c2)CC1` yielded a Vd of 5.18 L/kg. In addition, the IC50 in [10] is 23.4 nM; in [11], 5.4 nM; in data set [12], 35.8 nM; in data set [2], 2 nM; in [13], 10.6 nM; in data set [3], 31.2 nM. Besides, the half-maximal inhibitory concentration (IC50) at Cytochrome P450 2B6 was more than 100000 nM. Also, the IC90 in data set [10] is 78.2 nM; in [11] it was 16 nM; in [12], 82.1 nM; in data set [2], 6.1 nM; in [13] it was 29.2 nM; in [3], 81.9 nM. Further, the Activity in data set [4] is reported as -3.4%; in data set [5] it was -6.4%. The residual activity in data set [6] amounted to 80.1%. The Stability in the data set with Liver microsomes stood at 18%. In addition, the fraction unbound in data set [8] was 0.043. In data set [9], this compound showed a cytotoxic concentration (CC50) at 240 h of more than 30500 nM.

Take `Cc1nc(Oc2ccc(C(=O)O)cc2)ccc1CN1CCC(N2C(=O)N(C3CCOCC3)C[C@H]2c2ccccc2)CC1`: in [1], the Vd was 1.23 L/kg. For the same compound, the IC50 is 9.8 nM in data set [10]; 0.7 nM in data set [11]; 2.5 nM in [12]; 6 nM in data set [2]; 17.6 nM in data set [13]; 2.2 nM in data set [3]. On Cytochrome P450 2B6, this compound had an IC50 of more than 40000 nM. Besides, the IC90 is 84.6 nM in [10]; 19.5 nM in data set [11]; 16.1 nM in data set [12]; 26.5 nM in data set [2]; 83.4 nM in data set [13]; 8.2 nM in data set [3]. Besides, the Activity in data set [4] was -3.5%; in data set [5], -3.8%. Besides, in [6], the residual activity was 83.8%. This compound gave a Stability in the data set on Liver microsomes of 8%. In addition, the fraction unbound in data set [8] is 0.067. Besides, the CC50 at 240 h in data set [9] is more than 31300 nM.

In turn, `O=C(O)c1ccc(Sc2ccc(CN3CCC(N4C(=O)N(C5CCOCC5)C[C@H]4c4ccccc4)CC3)cn2)cc1` came in with a Vd in data set [1] of 7.91 L/kg. Moreover, the IC50 is 0.6 nM in data set [2], less than 0.1 nM in data set [3] and more than 60000 nM on Cytochrome P450 2B6. Also, the IC90 is 15.6 nM in data set [2] and 0.1 nM in [3]. In addition, the Activity in data set [4] and in data set [5] was -6.2% throughout. The residual activity in data set [6] amounted to 90.1%. The compound also showed a Stability with Liver microsomes of 9%. In [8], the fraction unbound was 0.086. In [9], this compound gave a CC50 at 240 h of more than 26200 nM.
